# From ChEMBL document CHEMBL4680189, “Immunosuppressive properties of amino acid and peptide derivatives of mycophenolic acid” (Eur J Med Chem, 2020)
# The source made the active and inactive calls. The rule behind the calls is not given here. Where a SMILES comes first, the peptide text is derived from it. [ ]: non-standard residue; d: D form. The star is where a group is joined. Mycophenolyl = COc1c(C)c2c(c(O)c1C/C=C(\C)CCC(=O)*)C(=O)OC2; Arg(NO2) = N=C(NCCC[C@H](N)C(=O)O)N[N+](=O)[O-]; βAla = NCCC(=O)O
# Assays:
# Jurkat [1] = experiment: Immunosuppression-mediated cytotoxicity against human Jurkat T cells assessed as reduction in cell viability incubated for 48 hrs by MTT assay; format: cell-based
# In short: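 Jurkat cells in RPMI-1640 with 10% FBS and P/S, 50×10^3 cells/well, exposed in triplicate to serial dilutions from 1 mg/mL (DMSO/medium) for 48 h at 37 °C, 5% CO2. MTT (5 mg/ml) then added for 3 h. Formazan dissolved in 0.4 N HCl–isopropanol, absorbance read at 570 nm. IC50 from curve fitting; viability at 1 mg/mL used where IC50 could not be reached.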
# [2] = Immunosuppression-mediated cytotoxicity against anti-CD3/anti-CD28-stimulated human PBMC cells assessed as reduction in cell viability incubated for 72 hrs by MTT assay; format: cell-based
# In short: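 PBMC from buffy coats of healthy donors, isolated on a Ficoll gradient with erythrocyte lysis. Plated at 50×10^3 cells/well with anti-CD3/anti-CD28, serial compound dilutions, in triplicate. Incubated 72 h, 37 °C, 5% CO2. MTT added for 3 h, formazan dissolved in acidified isopropanol (0.4 N HCl), A570 read. Three donors averaged; IC50 from curve fit.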
# Jurkat [3] = experiment: Immunosuppression-mediated antiproliferative activity against human Jurkat T cells assessed as inhibition of cell growth incubated for 48 hrs by VPD450 staining based flow cytometry; format: functional
# In short: (§1)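 Cells stained with VPD450 (2 μL of 1 mM dye per 10-30×10^6 cells in 1 mL PBS, 15 min, 37 °C), washed. PBMC: 50×10^3 cells/well with anti-CD3/anti-CD28, serial compound dilutions, 72 h. Jurkat: 50×10^3 cells/well, 48 h. 37 °C, 5% CO2, triplicate. Dye dilution by flow cytometry; EC50 from curve fit.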
# [4] = Immunosuppression-mediated antiproliferative activity against anti-CD3/anti-CD28-stimulated human PBMC cells assessed as inhibition of cell growth incubated for 72 hrs by VPD450 staining based flow cytometry; format: functional; in short: as §1
# [5] = Selectivity index, ratio of IC50 for cytotoxicity against human Jurkat T cells by MTT assay to EC50 for antiproliferative activity against human Jurkat T cells by VPD450 staining based flow cytometry
# In short: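 Jurkat IC50 from the 48 h MTT assay (50×10^3 cells/well, triplicate) divided by Jurkat EC50. […] Cells treated 48 h with serial dilutions, then dye dilution read by flow cytometry and fitted.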
# [6] = Selectivity index, ratio of IC50 for cytotoxicity against human PBMC by MTT assay to EC50 for antiproliferative activity against human PBMC by VPD450 staining based flow cytometry
# In short: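 Ratio of the MTT cytotoxicity IC50 (72 h, stimulated PBMC) to the VPD450 antiproliferative EC50 (72 h, stimulated PBMC), both from fitted concentration-response curves.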
# PBMC = experiment: Immunosuppression-mediated antiproliferative activity against anti-CD3/anti-CD28-stimulated human PBMC cells assessed as inhibition of cell growth incubated for 72 hrs in presence of GMP by VPD450 staining based flow cytometry; format: functional
# In short: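 VPD450-stained PBMC, 50×10^3 cells/well, anti-CD3/anti-CD28 stimulation, serial compound dilutions plus GMP at 50 μM in the well. Incubated 72 h at 37 °C, 5% CO2, in triplicate. Proliferation read by flow cytometry as dye dilution and expressed relative to controls.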
# Jurkat [7] = experiment: Immunosuppression-mediated cytotoxicity against human Jurkat T cells assessed as reduction in cell viability at 1 mg/ml incubated for 48 hrs by MTT assay relative to control; format: cell-based
# In short: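 Jurkat cells (RPMI-1640, 10% FBS) plated at 50×10^3 cells/well and exposed to 1 mg/mL compound (1 mg in 20 μL DMSO, made up to 1 mL with medium). 48 h at 37 °C, 5% CO2, in triplicate. MTT (5 mg/mL stock) for 3 h, acidified isopropanol, A570. Viability calculated at that concentration.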
compound,measurement,setting,value
CC[C@H](C)[C@H](NC(=O)CC/C(C)=C/Cc1c(O)c2c(c(C)c1OC)COC2=O)C(=O)O,IC50,Jurkat [1],73.7 µM
same,IC50,[2],20.9 µM
same,EC50,Jurkat [3],2.3 µM
same,EC50,[4],9 µM
same,Ratio IC50/EC50,[5],33
same,Ratio IC50/EC50,[6],2.3
same,Activity,PBMC,inactive
COC(=O)C(NC(=O)CC/C(C)=C/Cc1c(O)c2c(c(C)c1OC)COC2=O)C(=O)OC,IC50,Jurkat [1],101 µM
same,IC50,[2],3.5 µM
same,EC50,Jurkat [3],65 µM
same,EC50,[4],11 µM
same,Ratio IC50/EC50,[5],1.6
same,Ratio IC50/EC50,[6],0.3
same,Activity,PBMC,inactive
COc1c(C)c2c(c(O)c1C/C=C(\C)CCC(=O)N[C@H](C(=O)O)[C@@H](C)O)C(=O)OC2,IC50,Jurkat [1],43 µM
same,IC50,[2],82 µM
same,EC50,Jurkat [3],83 µM
same,EC50,[4],119 µM
same,Ratio IC50/EC50,[5],0.5
same,Ratio IC50/EC50,[6],0.7
same,Activity,PBMC,inactive
COc1c(C)c2c(c(O)c1C/C=C(\C)CCC(=O)N[C@H](CCCNC(=N)N[N+](=O)[O-])C(=O)O)C(=O)OC2,IC50,[2],422 µM
same,Activity,Jurkat [7],75.14%
same,EC50,Jurkat [3],1040 µM
same,EC50,[4],588 µM
same,Ratio IC50/EC50,[6],0.7
same,Activity,PBMC,inactive
COC(=O)[C@H](CCCNC(=N)N[N+](=O)[O-])NC(=O)CC/C(C)=C/Cc1c(O)c2c(c(C)c1OC)COC2=O,IC50,Jurkat [1],347 µM
same,IC50,[2],14 µM
same,EC50,Jurkat [3],22.3 µM
same,EC50,[4],77 µM
same,Ratio IC50/EC50,[5],16
same,Ratio IC50/EC50,[6],0.2
same,Activity,PBMC,inactive
COC(=O)C[C@H](NC(=O)CC/C(C)=C/Cc1c(O)c2c(c(C)c1OC)COC2=O)C(=O)OC,IC50,Jurkat [1],20 µM
same,IC50,[2],18 µM
same,EC50,Jurkat [3],16.7 µM
same,EC50,[4],8 µM
same,Ratio IC50/EC50,[5],1.2
same,Ratio IC50/EC50,[6],2.2
same,Activity,PBMC,inactive
COC(=O)[C@@H](CCCNC(=N)N[N+](=O)[O-])NC(=O)CC/C(C)=C/Cc1c(O)c2c(c(C)c1OC)COC2=O,IC50,Jurkat [1],572 µM
same,IC50,[2],71 µM
same,EC50,Jurkat [3],69 µM
same,EC50,[4],95.6 µM
same,Ratio IC50/EC50,[5],8.2
same,Ratio IC50/EC50,[6],0.7
same,Activity,PBMC,inactive
COc1c(C)c2c(c(O)c1C/C=C(\C)CCC(=O)N[C@@H](CCCNC(=N)N[N+](=O)[O-])C(=O)O)C(=O)OC2,IC50,[2],283 µM
same,Activity,Jurkat [7],59.12%
same,EC50,Jurkat [3],1190 µM
same,EC50,[4],132 µM
same,Ratio IC50/EC50,[6],2.2
same,Activity,PBMC,inactive
COc1c(C)c2c(c(O)c1C/C=C(\C)CCC(=O)N[C@@H](CC(=O)O)C(=O)O)C(=O)OC2,IC50,Jurkat [1],540 µM
same,IC50,[2],50 µM
same,EC50,Jurkat [3],396 µM
same,EC50,[4],211 µM
same,Ratio IC50/EC50,[5],1.4
same,Ratio IC50/EC50,[6],0.2
same,Activity,PBMC,inactive
COC(=O)[C@H](NC(=O)CC/C(C)=C/Cc1c(O)c2c(c(C)c1OC)COC2=O)[C@H](C)O,IC50,Jurkat [1],115 µM
same,IC50,[2],69 µM
same,EC50,Jurkat [3],14 µM
same,EC50,[4],9 µM
same,Ratio IC50/EC50,[5],8.3
same,Ratio IC50/EC50,[6],7.3
same,Activity,PBMC,inactive
COc1c(C)c2c(c(O)c1C/C=C(\C)CCC(=O)N[C@@H](C(=O)O)[C@H](C)O)C(=O)OC2,IC50,Jurkat [1],229 µM
same,IC50,[2],118 µM
same,EC50,Jurkat [3],21.4 µM
same,EC50,[4],122 µM
same,Ratio IC50/EC50,[5],11
same,Ratio IC50/EC50,[6],1
same,Activity,PBMC,inactive
COC(=O)[C@H](CCCNC(=N)N[N+](=O)[O-])NC(=O)[C@@H]1CCCN1C(=O)[C@H](CCCCNC(=O)CN)NC(=O)[C@@H](NC(=O)CC/C(C)=C/Cc1c(O)c2c(c(C)c1OC)COC2=O)[C@@H](C)O (Mycophenolyl-TK(Gly)P[Arg(NO2)]-OMe),IC50,[2],628 µM
same,Activity,Jurkat [7],53.4%
same,EC50,Jurkat [3],1030 µM
same,EC50,[4],590 µM
same,Ratio IC50/EC50,[6],1.1
CC[C@H](C)[C@H](N)C(=O)NCCCC[C@H](NC(=O)[C@@H](NC(=O)CC/C(C)=C/Cc1c(O)c2c(c(C)c1OC)COC2=O)[C@@H](C)O)C(=O)N1CCC[C@H]1C(=O)N[C@@H](CCCNC(=N)N[N+](=O)[O-])C(=O)OC (Mycophenolyl-TK(Ile)P[Arg(NO2)]-OMe),IC50,Jurkat [1],809 µM
same,IC50,[2],461 µM
same,EC50,Jurkat [3],924 µM
same,EC50,[4],357 µM
same,Ratio IC50/EC50,[5],0.9
same,Ratio IC50/EC50,[6],1.3
COC(=O)[C@H](CCCNC(=N)N[N+](=O)[O-])NC(=O)[C@@H]1CCCN1C(=O)[C@H](CCCCNC(=O)[C@@H](N)CC(C)C)NC(=O)[C@@H](NC(=O)CC/C(C)=C/Cc1c(O)c2c(c(C)c1OC)COC2=O)[C@@H](C)O (Mycophenolyl-TK(Leu)P[Arg(NO2)]-OMe),IC50,[2],687 µM
same,Activity,Jurkat [7],67.04%
same,EC50,Jurkat [3],801 µM
same,EC50,[4],551 µM
same,Ratio IC50/EC50,[6],1.2
COC(=O)[C@H](CCCNC(=N)N[N+](=O)[O-])NC(=O)[C@@H]1CCCN1C(=O)[C@H](CCCCNC(=O)CCN)NC(=O)[C@@H](NC(=O)CC/C(C)=C/Cc1c(O)c2c(c(C)c1OC)COC2=O)[C@@H](C)O (Mycophenolyl-TK(βAla)P[Arg(NO2)]-OMe),IC50,Jurkat [1],1020 µM
same,IC50,[2],526 µM
same,EC50,Jurkat [3],941 µM
same,EC50,[4],211 µM
same,Ratio IC50/EC50,[5],1.1
same,Ratio IC50/EC50,[6],2.5
same,Activity,PBMC,inactive
COC(=O)[C@@H](NC(=O)[C@H](CCCCNC(=O)[C@H](C)N)NC(=O)[C@@H]1CCCN1C(=O)[C@H](CCCNC(=N)N[N+](=O)[O-])NC(=O)CC/C(C)=C/Cc1c(O)c2c(c(C)c1OC)COC2=O)[C@@H](C)O (Mycophenolyl-[Arg(NO2)]PK(Ala)T-OMe),IC50,[2],750 µM
same,Activity,Jurkat [7],53.9%
same,EC50,Jurkat [3],839 µM
same,EC50,[4],168 µM
same,Ratio IC50/EC50,[6],4.5
same,Activity,PBMC,inactive
COc1c(C)c2c(c(O)c1C/C=C(\C)CCC(=O)O)C(=O)OC2 [MYCOPHENOLIC ACID],IC50,Jurkat [1],60.6 µM
same,IC50,[2],0.14 µM
same,EC50,Jurkat [3],0.3 µM
same,EC50,[4],0.0301 µM
same,Ratio IC50/EC50,[5],228
same,Ratio IC50/EC50,[6],4.6
